Screening data deposited in PubChem by Sanford-Burnham Center for Chemical Genomics.
STEP inh: STEP phosphatase inhibitors, primary screen, biochemical, fluorescence intensity, uHTS. recombinant STEP, OMFP fluorogenic substrate. hit rate 0.25% among 360,000. Tyrosine-protein phosphatase non-receptor type 5 (Homo sapiens), P54829. inhibition, % at 20 µM. AID 588621, 2011;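 active = inhibition at 20 µM, scaled per plate between control wells, above about 37%, limit read from the data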
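System: isolated STEP enzyme; schedule: 20 min enzyme reaction at room temperature, protected from light; medium: Bis-Tris buffer pH 6.0, 2.5 mM DTT, 0.005% Tween 20; signal: fluorescence, 480/540 nm; dosing: single compound dose of 20 µM, 1% DMSO final; also added: OMFP substrate, 25 µM final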
CSN inh: inhibitors of CSN-mediated cullin deneddylation, primary screen, biochemical, fluorescence polarization, uHTS; COP9 signalosome complex subunit 5 (Homo sapiens), Q92905; Purified CSN, SCF-Nedd8-OG deneddylation; inhibition, % at 12.5 µM; hit rate 0.38% among 360,000; AID 651999, 2013;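 active = pattern-corrected inhibition above about 35%, with an unprinted fluorescence ratio check between 0.5 and 1.5, limit read from the data, passing the limit was not always enough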
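Test system: purified human Csn5 enzyme expressed in HEK293T cells. Amount: 0.24 nM enzyme. Reagent: SCFSkp2-Nedd8OG substrate at 10 nM final. Schedule: 90 min incubation of compound, enzyme and substrate at room temperature. Detection: fluorescence polarization. Read-out: % inhibition of substrate cleavage by Csn5.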
SUMO1 PPI mod: modulators of SUMO1 protein-protein interactions, primary screen, biochemical, uHTS | hit rate 0.33% among 360,000 | SUMO1 binding to a labelled peptide, TR-FRET, 1 h | AID 602429, 2012 | inhibition, % at 20 µM; in the data active = inhibition above about 37%
DNMT1 inh: human DNMT1 methyltransferase inhibitors, primary screen, biochemical, molecular beacon, fluorescence, HinP1I cleavage, uHTS; hit rate 0.83% among 360,000; inhibition (reported as % activation of signal), % at 10 µM; DNA (cytosine-5)-methyltransferase 1 (Homo sapiens), P26358; in the data active = inhibition above about 50%
Target sequence (P26358 504-1616 limits assumed): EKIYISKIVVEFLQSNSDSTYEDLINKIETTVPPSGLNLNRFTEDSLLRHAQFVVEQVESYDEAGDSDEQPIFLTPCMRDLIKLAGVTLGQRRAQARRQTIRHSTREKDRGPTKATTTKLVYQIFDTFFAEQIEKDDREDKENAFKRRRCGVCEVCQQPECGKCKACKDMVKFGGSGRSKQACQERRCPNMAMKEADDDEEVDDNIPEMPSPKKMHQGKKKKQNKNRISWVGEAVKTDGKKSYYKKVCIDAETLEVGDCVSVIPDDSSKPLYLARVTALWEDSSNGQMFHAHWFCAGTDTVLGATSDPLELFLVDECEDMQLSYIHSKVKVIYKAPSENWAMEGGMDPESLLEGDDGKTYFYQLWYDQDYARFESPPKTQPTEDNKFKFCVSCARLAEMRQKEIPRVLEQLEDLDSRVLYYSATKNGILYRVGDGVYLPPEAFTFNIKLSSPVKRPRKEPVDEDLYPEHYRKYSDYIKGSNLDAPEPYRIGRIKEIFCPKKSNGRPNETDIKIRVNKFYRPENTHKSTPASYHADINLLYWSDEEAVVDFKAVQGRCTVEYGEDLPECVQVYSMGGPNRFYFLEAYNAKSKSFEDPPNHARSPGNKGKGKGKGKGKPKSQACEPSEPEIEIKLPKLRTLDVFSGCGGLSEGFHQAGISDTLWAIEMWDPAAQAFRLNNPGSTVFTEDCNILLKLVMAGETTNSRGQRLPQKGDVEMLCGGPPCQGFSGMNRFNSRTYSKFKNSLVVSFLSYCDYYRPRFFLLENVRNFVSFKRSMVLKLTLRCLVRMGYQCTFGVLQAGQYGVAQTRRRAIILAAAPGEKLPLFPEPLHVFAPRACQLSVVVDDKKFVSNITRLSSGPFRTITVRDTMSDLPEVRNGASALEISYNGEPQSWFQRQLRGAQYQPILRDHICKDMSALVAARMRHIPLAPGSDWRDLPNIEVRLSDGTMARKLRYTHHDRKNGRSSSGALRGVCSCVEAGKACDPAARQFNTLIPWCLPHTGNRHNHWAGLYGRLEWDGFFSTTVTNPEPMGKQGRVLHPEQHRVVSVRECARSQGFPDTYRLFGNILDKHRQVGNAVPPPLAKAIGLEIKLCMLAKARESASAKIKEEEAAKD
Scp1 inh: Scp-1 phosphatase inhibitors, primary screen, biochemical, colorimetric, uHTS | Recombinant Scp1, phosphopeptide, malachite green phosphate absorbance | inhibition, % at 20 µM | hit rate 0.88% among 340,000 | AID 493091, 2011;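 active = inhibition above about 50% at 20 µM, limit read from the data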
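Test system: SCP-1 catalytic domain; Buffer or medium: Acidic Tris acetate buffer with magnesium and detergent; Also added: Phosphorylated 17-residue peptide substrate; Compound: single 20 µM dose, 1% DMSO; Schedule: enzyme reaction 45 min at room temperature, colour 5 min, stabilisation 30 min; Signal: Phosphate-binding colour reagent, absorbance read at 630 nm.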
LMPTP inh: LMPTP phosphatase inhibitors, primary screen, biochemical, fluorescence intensity, uHTS; recombinant LMPTP-A, OMFP fluorogenic substrate; inhibition, % at 20 µM; hit rate 0.22% among 360,000;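 active = compounds that cut the enzyme signal by at least half of the control window in the single-dose screen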
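Test system: LMPTP-A, protein tyrosine phosphatase of low molecular weight; Input: 0.625 nM enzyme; Incubation: 50 min dark incubation at room temperature; Signal: endpoint fluorescence intensity from OMFP dephosphorylation; Read-out basis: % inhibition versus control wells.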
Large screens that a line does not name were inactive. An excerpt weighted towards active compounds, which were near 1.9% of everything screened.

CCN(CC)S(=O)(=O)c1ccc(N2CCc3cc(OC)c(OC)cc3C2)nc1	none
COc1cc(N)ccc1NC(=O)c1cc2ccccc2o1	none
Cc1ccc(Nc2ccc(N)cc2S(=O)(=O)O)cc1	LMPTP inh 67.1
COc1ccc2[nH]c3nc(SCc4nnc(-c5ccc(C)cc5)o4)nnc3c2c1	DNMT1 inh 56
CN(Cc1nccs1)C(=O)C1CCC(=O)N(Cc2ccccc2F)C1 (stereo not drawn)	none
CCOC(=O)C1=C(C)c2ccccc2N(C(=O)OC)C1(C)C(=O)OCC (stereo not drawn)	Scp1 inh 98.2
O=C(NC1=NCCS1)C1CCN(S(=O)(=O)c2ccc(Cl)cc2)CC1	none
O=C(C[C@H]1C=C[C@H](NC(=O)Nc2ccccc2F)[C@@H](CO)O1)NCc1ccc(-c2ccccc2)cc1	none (no result: STEP inh, DNMT1 inh, Scp1 inh)
CC(=O)Oc1ccccc1/C=C/c1nc2ccccc2c(=O)o1	none
Cc1ccc(S(=O)(=O)Cc2ccc(C(=O)OCc3ccccc3)cc2)cc1	none
COC(=O)c1cc(C(=O)OCC(=O)c2ccc3c(c2)NC(=O)CO3)cc([N+](=O)[O-])c1	CSN inh 70.1
O=C(NC1CCCC1)c1cnn2c(C(F)(F)F)cc(-c3ccc4c(c3)OCO4)nc12	DNMT1 inh 51.5
OCCC1CN(Cc2cccn2-c2cccnc2)CCN1C1CCCCC1 (stereo not drawn)	none
CCN1C(=O)/C(=C/C=C2/Sc3ccc4ccccc4c3N2CCO)SC1=S	SUMO1 PPI mod 40.9
CCCCCCCC(=O)N1CCN(c2cc3c(cc2F)c(=O)c(C(=O)O)cn3CC)CC1	none
CCc1ccc(/C=C2\SC(=S)N(CCCC(=O)Nc3ccc(C(=O)O)cc3)C2=O)cc1	LMPTP inh 64
COP(=O)(OC)c1nc(-c2cccc3ccccc23)oc1NCc1ccccc1	CSN inh 84.9
O=C(NC1CCCC1)C(c1ccco1)N(Cc1ccccc1)C(=O)c1csnn1 (stereo not drawn)	none
CN(C)CCNC(=O)c1cccc2nc3c(ccc4ccccc43)nc12	DNMT1 inh 61
COc1ccc(N(C(=O)Cn2nnc(-c3ccc(Cl)cc3)n2)C(C(=O)NCC2CCCO2)c2ccncc2)cc1 (stereo not drawn)	none
CCOC(=O)N1CCC(NC(=O)c2ccc3c(c2)N(C)C(=O)/C(=C/c2cccc(OC)c2)S3)CC1	none
CC(=O)c1c(C)[nH]c(C(=O)OCC(=O)c2ccc3c(c2)NC(=O)CO3)c1C	SUMO1 PPI mod 64.8
CCOC(=O)c1c(NC(=O)CSc2nnc(C)s2)sc2c1CCN(C)C2	CSN inh 42.6
CCCCCCNc1ccc(C(=O)OCC)cc1	CSN inh 124.4 (no result: Scp1 inh)
Nc1c(N(CCC2=CCCCC2)C(=O)c2ccco2)c(=O)[nH]c(=O)n1Cc1ccccc1	none
Cc1ccccc1S(=O)(=O)c1c(C)cc(C)n(C)c1=O	CSN inh 42.9
CCOC1=C(C#N)CC2(CC1)c1ccccc1-c1ccccc12	none
COc1ccc(OC)c(C(c2c(C)[nH][nH]c2=O)c2c(C)[nH][nH]c2=O)c1	none
CCOc1ccccc1NC(=O)CCc1nnc2ccc(N3CCC(C)CC3)nn12	DNMT1 inh 98.4
Cc1ccc(/C=C(\C#N)C(=O)NCC2CCCO2)o1 (stereo not drawn)	none
NC(=S)N=Nc1ccc(NN=C(N)N)cc1	STEP inh 84.1
O=C(Nc1ccc2nc(-c3ccccc3)[nH]c2c1)c1ccco1	none
Cc1ccsc1/C=N/NC(=O)c1sccc1C	none
Nc1ccc2c(c1)C(=O)c1ccccc1-2	none
O=C(CCCN1C(=O)C(=Cc2ccc3c(c2)OCO3)SC1=S)Nc1ccc(C(=O)O)c(O)c1	LMPTP inh 52 (no result: Scp1 inh)
COc1ccc(/C=C2\SC(=S)N(CCCC(=O)Nc3cccc(C(=O)O)c3)C2=O)cc1OC	none
CS(=O)(=O)c1ccc2c(c1)sc1nc(=O)c(/C=C3/C=CC(=O)C(O)=C3)c(N)n12	Scp1 inh 70.7
O=C(CCCN1C(=O)/C(=C/c2ccccc2)SC1=S)Nc1ccc(C(=O)O)c(O)c1	none
O=C(CCN1C(=O)/C(=C\C=C\c2ccccc2)SC1=S)Nc1ccc(C(=O)O)cc1	STEP inh 87, Scp1 inh 88, LMPTP inh 83
CC(=O)NC(=S)NNC(=O)C(c1ccccc1)c1ccccc1	CSN inh 77
Cc1cccc(C)c1NC(=O)[C@@]1(CC(=O)O)CC(/C=C/c2ccccc2)=NO1	none
COc1ccc(C(=O)NCCN(C)C)c2nc3ccccc3cc12	DNMT1 inh 56
COc1ccc(-c2nc(CN3CCC(C(=O)N4CCOCC4)CC3)c(C)o2)cc1OC	none
CCn1cc(C(=O)O)c(=O)c2cc(F)c(N3CCN(C(=S)NC(=O)c4ccccc4F)CC3)cc21	LMPTP inh 69.6
Cc1ccc(OCC(=O)N/N=C/c2cccn2C)cc1C	none
COc1ccccc1NC(=O)Cn1nnc(-c2ccccc2NC(=O)c2cccs2)n1	CSN inh 37.0
O=C(OCc1ccccc1)N1CCCCC1c1c(Cl)cccc1Br (stereo not drawn)	none (no result: Scp1 inh)
C[C@H](CO)N1C[C@H](C)[C@@H](CN(C)S(C)(=O)=O)Oc2ccc(N(C)C)cc2C1=O	none
COc1ccc(-c2ccc(-c3cc(=O)oc4cc(OC)c(OC)c(OC)c34)cc2)cc1F	none
Cn1cncc1C#Cc1ccc2cc(C(C)(C)O)oc(=O)c2c1	none
O=C(COC(=O)c1ccc([N+](=O)[O-])s1)NCc1ccc(F)cc1	SUMO1 PPI mod 49
COc1ccc2oc(C(=O)NCc3cc(OC)c(OC)cc3OC)c(C)c2c1	none
Cc1ccc(NC(=O)CN2C(=O)S/C(=C\c3cc(C)n(-c4ccc(C(=O)O)cc4)c3C)C2=O)cc1	none
CC(=O)c1ccc(NC(=O)c2ccc(NC(=O)c3ccco3)cc2)cc1	STEP inh 85.8, LMPTP inh 72.2
O=C(O)c1ccc2c(c1)[C@@H]1C=CC[C@@H]1[C@H](c1ccccn1)N2	DNMT1 inh 111
